According to ChEMBL document CHEMBL3098117, “Identification and optimization of an aminoalcohol-carbazole series with antimalarial properties” (ACS Med Chem Lett, 2013):
Calls of active or inactive are those of the source. The calls are words filed in the database; no cut-off is given here.

Experiments:
[1] = Oral bioavailability in NMRI mouse at 5 mg/kg by LC-MS/MS analysis; assay type: ADME, organism-based; settings: in vivo
[2] = molecular target: Cytochrome P450 2C19 (Homo sapiens, UniProt P33261); test: Inhibition of human recombinant CYP2C19 expressed in baculovirus-infected insect cells preincubated for 15 mins followed by substrate addition measured after 30 mins by luminescence assay; assay type: ADME; settings: recombinant enzyme, 0.5 h
[3] = tested on: Plasmodium falciparum; test: Antimalarial activity against chloroquine and pyrimethamine-resistant Plasmodium falciparum K1; assay type: functional, organism-based
Summary of the method: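 P. falciparum cultured with test drug in human red blood cells for 3 days. Growth read out as hypoxanthine incorporation.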

[4] = tested on: Plasmodium berghei; test: Antimalarial activity against Plasmodium berghei ANKA expressing GFP infected in po dosed NMRI mouse assessed as reduction in parasitemia administered qd for 4 days measured at 24 hrs after last dose; assay type: functional
Summary of the method: (§1)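 P. berghei-infected mice dosed orally once daily on days 0–3, first dose 4 h postinfection, at 3, 10, 30 and 100 mg/kg/day. Red blood cell parasitemia and plasma exposure measured on day 4, 24 h after last dose; ED50 derived from dose-response; survival then monitored for 26 further days as mean survival days.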

[5] = tested on: Salmonella typhimurium; test: Mutagenic activity in Salmonella typhimurium by Ames test; assay type: toxicity, organism-based; settings: salmonella enterica subsp. enterica serovar typhimurium
[6] = AUC in NMRI mouse at 1 mg/kg, iv and 5 mg/kg, po by LC-MS/MS analysis; assay type: ADME, organism-based; settings: plasma
[7] = Cmax in NMRI mouse at 1 mg/kg, iv and 5 mg/kg, po by LC-MS/MS analysis; assay type: ADME, organism-based; settings: in vivo
[8] = molecular target: Sodium channel protein type 5 subunit alpha (Homo sapiens, UniProt Q14524); test: Inhibition of human Nav1.5 channel
[9] = Terminal half life in NMRI mouse at 5 mg/kg, po by LC-MS/MS analysis; assay type: ADME, organism-based; parameters: dose 5 mg/kg, route oral; settings: in vivo, read-out: beta t1/2 (converted)
[10] = molecular target: T1, Cytochrome P450 2B6 (Homo sapiens, UniProt P20813); test: Inhibition of human recombinant CYP2B6 expressed in baculovirus-infected insect cells preincubated for 15 mins followed by substrate addition measured after 30 mins by luminescence assay; assay type: ADME; settings: recombinant enzyme, 0.5 h
T1 sequence (P20813 whole entry): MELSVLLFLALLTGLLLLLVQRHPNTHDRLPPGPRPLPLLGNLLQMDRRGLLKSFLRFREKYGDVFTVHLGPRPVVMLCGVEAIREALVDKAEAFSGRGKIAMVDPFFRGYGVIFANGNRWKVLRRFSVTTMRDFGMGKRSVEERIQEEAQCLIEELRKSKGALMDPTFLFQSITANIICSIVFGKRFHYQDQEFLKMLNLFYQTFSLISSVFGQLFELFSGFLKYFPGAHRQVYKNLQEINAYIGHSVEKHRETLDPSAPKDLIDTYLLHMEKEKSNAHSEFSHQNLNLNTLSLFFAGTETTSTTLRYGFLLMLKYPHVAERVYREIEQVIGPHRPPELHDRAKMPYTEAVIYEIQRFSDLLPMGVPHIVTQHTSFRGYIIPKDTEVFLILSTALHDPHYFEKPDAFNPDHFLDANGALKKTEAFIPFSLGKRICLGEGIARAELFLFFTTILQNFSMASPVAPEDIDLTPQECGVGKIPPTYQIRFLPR

[11] = tested on: Plasmodium falciparum; test: Antimalarial activity against chloroquine, pyrimethamine, sulfadoxine, quinine and mefloquine-sensitive Plasmodium falciparum D6; assay type: functional, organism-based
[12] = Genotoxicity in micronucleus (unknown origin) under metabolic conditions; assay type: ADME
[13] = tested on: Plasmodium falciparum; test: Antimalarial activity against chloroquine, pyrimethamine, sulfadoxine and quinine-resistant Plasmodium falciparum W2; assay type: functional, organism-based
[14] = molecular target: T2, A-type voltage-gated potassium channel KCND3 (Homo sapiens, UniProt Q9UK17); test: Inhibition of Kv4.3 channel (unknown origin)
T2 sequence (Q9UK17 whole entry): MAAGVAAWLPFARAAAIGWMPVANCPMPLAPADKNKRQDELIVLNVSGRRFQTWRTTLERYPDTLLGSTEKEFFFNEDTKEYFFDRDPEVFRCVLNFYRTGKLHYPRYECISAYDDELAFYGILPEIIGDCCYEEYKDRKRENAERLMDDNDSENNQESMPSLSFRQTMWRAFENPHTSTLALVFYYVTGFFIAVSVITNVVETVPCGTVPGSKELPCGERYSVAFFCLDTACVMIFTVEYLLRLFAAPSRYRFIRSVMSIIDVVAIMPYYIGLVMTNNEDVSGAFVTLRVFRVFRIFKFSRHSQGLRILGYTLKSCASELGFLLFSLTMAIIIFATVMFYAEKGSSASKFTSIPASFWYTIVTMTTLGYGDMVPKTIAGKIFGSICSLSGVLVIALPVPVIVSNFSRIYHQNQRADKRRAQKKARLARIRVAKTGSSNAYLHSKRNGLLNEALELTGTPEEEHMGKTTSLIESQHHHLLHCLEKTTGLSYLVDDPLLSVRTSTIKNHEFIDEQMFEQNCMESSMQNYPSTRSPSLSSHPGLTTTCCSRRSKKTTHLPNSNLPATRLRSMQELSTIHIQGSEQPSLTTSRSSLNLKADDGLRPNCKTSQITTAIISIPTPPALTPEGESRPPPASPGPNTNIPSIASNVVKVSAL

[15] = tested on: Plasmodium falciparum; test: Antimalarial activity against Plasmodium falciparum K1 infected in human RBC after 72 hrs by hypoxanthine incorporation assay in presence of serum albumin; assay type: functional, organism-based; settings: K1, 72 h
Summary of the method: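 Mixture of drug, human red blood cells and P. falciparum incubated 3 days (72 h) with serum albumin present; growth read as hypoxanthine incorporation.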

[16] = molecular target: Voltage-dependent L-type calcium channel subunit alpha-1C (Homo sapiens, UniProt Q13936); test: Inhibition of human Cav1.2 channel
[17] = tested on: Plasmodium berghei; test: Antimalarial activity against Plasmodium berghei ANKA expressing GFP infected in NMRI mouse assessed as increase in mouse survival at 30 mg/kg/day, po qd for 4 days measured at 24 hrs after last dose; assay type: functional, organism-based; summary of the method: as §1
[18] = molecular target: Cytochrome P450 2C9 (Homo sapiens, UniProt P11712); test: Inhibition of human recombinant CYP2C9 expressed in baculovirus-infected insect cells preincubated for 15 mins followed by substrate addition measured after 30 mins by luminescence assay; assay type: ADME; settings: recombinant enzyme, 0.5 h
[19] = molecular target: Cytochrome P450 3A4 (Homo sapiens, UniProt P08684); test: Inhibition of human recombinant CYP3A4 expressed in baculovirus-infected insect cells preincubated for 15 mins followed by substrate addition measured after 30 mins by luminescence assay; assay type: ADME; settings: recombinant enzyme, 0.5 h
Chain of Cytochrome P450 3A4 (P08684 whole entry): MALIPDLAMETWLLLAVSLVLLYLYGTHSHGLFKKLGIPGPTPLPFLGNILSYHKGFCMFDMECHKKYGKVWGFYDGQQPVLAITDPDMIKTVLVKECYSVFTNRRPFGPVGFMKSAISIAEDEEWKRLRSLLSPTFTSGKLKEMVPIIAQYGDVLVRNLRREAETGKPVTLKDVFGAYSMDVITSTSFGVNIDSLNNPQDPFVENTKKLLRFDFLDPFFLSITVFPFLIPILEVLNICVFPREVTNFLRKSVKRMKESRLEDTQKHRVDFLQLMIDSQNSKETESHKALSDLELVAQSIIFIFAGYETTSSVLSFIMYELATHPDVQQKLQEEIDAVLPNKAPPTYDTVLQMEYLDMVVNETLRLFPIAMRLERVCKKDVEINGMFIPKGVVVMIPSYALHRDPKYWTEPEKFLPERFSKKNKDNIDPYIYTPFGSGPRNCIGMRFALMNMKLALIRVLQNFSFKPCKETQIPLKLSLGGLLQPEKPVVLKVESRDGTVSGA

Chain of Cytochrome P450 2C9 (P11712 whole entry): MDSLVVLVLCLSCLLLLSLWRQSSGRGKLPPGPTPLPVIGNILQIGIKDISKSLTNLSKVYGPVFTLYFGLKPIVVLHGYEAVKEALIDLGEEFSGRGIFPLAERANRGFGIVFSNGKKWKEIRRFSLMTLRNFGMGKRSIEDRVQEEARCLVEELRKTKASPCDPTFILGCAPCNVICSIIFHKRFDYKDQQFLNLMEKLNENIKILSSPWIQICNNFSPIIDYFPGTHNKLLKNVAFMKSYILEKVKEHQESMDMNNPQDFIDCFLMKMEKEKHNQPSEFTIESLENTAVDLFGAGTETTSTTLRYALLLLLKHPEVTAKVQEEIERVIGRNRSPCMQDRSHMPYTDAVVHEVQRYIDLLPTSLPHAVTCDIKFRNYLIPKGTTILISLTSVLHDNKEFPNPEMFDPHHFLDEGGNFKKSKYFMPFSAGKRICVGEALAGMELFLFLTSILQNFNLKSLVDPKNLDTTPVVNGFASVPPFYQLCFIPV
Chain of Cytochrome P450 2C19 (P33261 whole entry): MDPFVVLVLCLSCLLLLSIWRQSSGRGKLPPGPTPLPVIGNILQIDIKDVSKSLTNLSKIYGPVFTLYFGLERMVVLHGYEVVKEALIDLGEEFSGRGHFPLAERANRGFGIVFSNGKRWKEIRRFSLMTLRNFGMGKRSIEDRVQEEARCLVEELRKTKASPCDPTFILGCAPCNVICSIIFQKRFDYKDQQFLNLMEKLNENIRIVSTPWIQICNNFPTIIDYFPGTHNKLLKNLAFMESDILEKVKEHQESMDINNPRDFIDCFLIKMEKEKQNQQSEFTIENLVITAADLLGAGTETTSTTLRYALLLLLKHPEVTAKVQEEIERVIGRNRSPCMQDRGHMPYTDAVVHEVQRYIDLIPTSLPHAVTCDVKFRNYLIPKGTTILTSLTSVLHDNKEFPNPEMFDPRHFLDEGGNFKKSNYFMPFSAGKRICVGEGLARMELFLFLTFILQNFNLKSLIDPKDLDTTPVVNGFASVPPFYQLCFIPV
Chain of Sodium channel protein type 5 subunit alpha (Q14524 whole entry): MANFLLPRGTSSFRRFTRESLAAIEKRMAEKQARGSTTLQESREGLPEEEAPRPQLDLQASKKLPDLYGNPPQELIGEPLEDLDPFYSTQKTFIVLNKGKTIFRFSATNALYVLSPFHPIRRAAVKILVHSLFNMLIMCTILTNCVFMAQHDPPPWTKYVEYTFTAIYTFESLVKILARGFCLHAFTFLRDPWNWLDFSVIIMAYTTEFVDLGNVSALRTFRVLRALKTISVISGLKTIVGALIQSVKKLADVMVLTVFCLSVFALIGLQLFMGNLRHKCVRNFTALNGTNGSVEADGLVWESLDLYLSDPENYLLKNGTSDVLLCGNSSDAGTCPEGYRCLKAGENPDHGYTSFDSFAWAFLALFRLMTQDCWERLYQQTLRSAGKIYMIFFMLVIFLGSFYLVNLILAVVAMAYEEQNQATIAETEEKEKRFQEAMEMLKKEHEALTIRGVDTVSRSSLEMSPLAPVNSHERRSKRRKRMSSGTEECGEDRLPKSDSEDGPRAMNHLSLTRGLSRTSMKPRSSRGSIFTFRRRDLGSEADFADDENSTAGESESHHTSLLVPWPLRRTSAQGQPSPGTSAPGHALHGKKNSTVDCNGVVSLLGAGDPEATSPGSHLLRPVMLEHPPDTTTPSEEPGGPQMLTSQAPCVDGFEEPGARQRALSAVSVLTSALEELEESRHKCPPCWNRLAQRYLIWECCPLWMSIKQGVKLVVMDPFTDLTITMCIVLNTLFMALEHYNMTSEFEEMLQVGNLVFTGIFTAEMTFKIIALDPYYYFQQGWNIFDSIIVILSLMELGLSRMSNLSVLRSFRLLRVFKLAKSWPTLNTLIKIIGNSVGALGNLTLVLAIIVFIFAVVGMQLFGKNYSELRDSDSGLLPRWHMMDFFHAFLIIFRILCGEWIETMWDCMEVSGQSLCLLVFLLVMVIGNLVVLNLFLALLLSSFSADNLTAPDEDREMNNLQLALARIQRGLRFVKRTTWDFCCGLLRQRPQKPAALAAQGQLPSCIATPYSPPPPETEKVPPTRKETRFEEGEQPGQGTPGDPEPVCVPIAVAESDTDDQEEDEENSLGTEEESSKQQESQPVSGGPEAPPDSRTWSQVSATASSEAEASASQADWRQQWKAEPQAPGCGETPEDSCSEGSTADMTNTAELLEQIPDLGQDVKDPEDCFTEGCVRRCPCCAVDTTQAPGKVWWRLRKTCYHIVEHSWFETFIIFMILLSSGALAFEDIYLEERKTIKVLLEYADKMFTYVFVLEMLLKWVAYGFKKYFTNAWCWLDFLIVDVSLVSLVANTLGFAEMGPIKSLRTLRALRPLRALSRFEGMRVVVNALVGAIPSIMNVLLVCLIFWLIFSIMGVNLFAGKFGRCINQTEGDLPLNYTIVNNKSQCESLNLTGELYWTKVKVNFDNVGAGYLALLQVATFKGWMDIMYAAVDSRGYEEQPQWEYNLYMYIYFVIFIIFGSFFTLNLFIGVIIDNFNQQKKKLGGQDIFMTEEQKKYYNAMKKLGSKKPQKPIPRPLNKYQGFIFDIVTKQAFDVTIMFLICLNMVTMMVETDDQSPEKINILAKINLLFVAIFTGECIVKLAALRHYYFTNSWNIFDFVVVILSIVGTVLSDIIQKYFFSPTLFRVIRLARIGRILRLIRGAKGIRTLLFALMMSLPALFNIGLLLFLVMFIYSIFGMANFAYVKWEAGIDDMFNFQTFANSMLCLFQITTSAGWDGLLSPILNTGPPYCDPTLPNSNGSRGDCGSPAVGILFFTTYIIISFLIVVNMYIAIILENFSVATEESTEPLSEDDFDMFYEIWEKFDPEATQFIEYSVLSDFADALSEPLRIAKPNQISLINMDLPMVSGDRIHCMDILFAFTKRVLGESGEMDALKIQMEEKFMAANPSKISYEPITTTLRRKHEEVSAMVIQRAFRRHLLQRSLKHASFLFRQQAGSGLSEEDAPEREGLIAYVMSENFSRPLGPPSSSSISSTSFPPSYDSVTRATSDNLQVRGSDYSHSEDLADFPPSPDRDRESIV

SMILES: OC(CNC1CCCCC1)Cn1c2ccc(Br)cc2c2cc(Br)ccc21 (racemic)
- bioavailability [1]: 50%
- inhibition (INH) [2]: Active
- Activity [3]: Active
- Activity [4]: Dose dependent effect
- ED50 [4]: 11.4 mg/kg/day
- Activity [5]: Non-toxic
- AUC [6]: 3750 ng·h/mL
- Cmax [7]: 158 ng/mL
- inhibition (INH) [8]: Not Active
- half-life [9]: 15 h
- inhibition (INH) [10]: Active
- Activity [11]: Active
- Activity [12]: Non-toxic
- Activity [13]: Active
- inhibition (INH) [14]: Not Active
- IC50 [15]: 9 nM
- inhibition (INH) [16]: Not Active
- Activity [17]: Active
- inhibition (INH) [18]: Active
- inhibition (INH) [19]: Active
